# Screens as filed in PubChem.
# This is a sample that favours compounds with a hit; in the whole collection about 3.9% have one here.
# STAT1 inh: STAT1 signaling inhibition. NIH 3T3 STAT1-luciferase reporter, IFN-gamma, luminescence. inhibition, % at 5.5 µM. actives 0.35% (n = 200,000). AID 920;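 active = inhibition above a set limit, the mean inhibition across all tested compounds plus 3 SD, cut at about 34% in these data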;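 note: 0% = IFN-gamma with DMSO and 100% = IFN-gamma with 300 µM nifuroxazide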
# STAT3 act: STAT3 signaling activation; actives 0.91% (n = 190,000); U3A cells, IL-6 STAT3-luciferase reporter, luminescence; 100% = signal with IL-6 EC80 alone; activation (% of control), % at 5.6 µM;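 active = activation above the screen-wide mean of compound activation plus 3 SD, cut at about 130% in these data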;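 note: 0% = background luminescence of wells with medium and substrate only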
#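 Material: human STAT1-deficient U3A cells with stable STAT3-luciferase reporter / Probe or stimulus: IL-6 stimulus at 33 ng/mL final / Schedule: 1 h compound pre-exposure, 6 h IL-6 stimulation, 37 °C / Technique: luminescence / Read-out basis: percent of IL-6-only median luminescence / Control set: IL-6-only high control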
# APP 5'UTR act: APP 5'UTR luciferase reporter activation | actives 1% (n = 190,000) | SH-SY5Y APP 5'UTR luciferase reporter, luminescence; zero percent = DMSO vehicle wells | activation, % at 2 µM;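 active = activation above a set limit, based on mean plus 3 SD of controls, cut at about 140% in these data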
# STAT1 activator: activators of IFN-gamma induced STAT1 signaling; actives 2.6% (n = 200,000); AID 932; NIH 3T3 STAT1-luciferase reporter, luminescence; 100% = IFN-gamma alone, no compound; activation (% of control), % at 5.5 µM;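 active = activation above the screen-wide mean activation plus 3 SD, cut at about 130% in these data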;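 note: raw ratio to IFN-gamma control signal so 100% means no change and 0% no light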
# NF-kB neuron act: raises NF-kB expression in human neuronal cells. NF-kB reporter expression; stronger effect = higher value. fold change at 12.5 µM. actives 1.6% (n = 190,000); in the data active = fold change above about 3.3
# Pf gametocyte: inhibitors of late stage P. falciparum gametocyte viability | P. falciparum stage V gametocytes, ATP luminescence, 24 h | inhibition, % at 10.9 µM | actives 0.065% (n = 150,000);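 active = inhibition above the mean plus 3 SD of compounds within the control limits, set per campaign, cut at about 38% in these data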;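 note: 0% = DMSO wells and 100% = medium only without gametocytes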
# * hit, by the source's call; / = no result shown.
SMILES,STAT1 inh,STAT3 act,APP 5'UTR act,STAT1 activator,NF-kB neuron act,Pf gametocyte
C=CCn1c(N)c(C(=O)Nc2ccccc2OC)sc1=S,1,105,-3,99,0.85,1
CC(C)CC(c1nnnn1C1CCCC1)N1CCC(C(N)=O)CC1 (stereo not given),7,100,0,92,1.1,17
Fc1ccccc1/C=N/Nc1ncnc2nc[nH]c12,-41,89,45,137*,1.8,/
CCCCC(=O)N/N=C(\C)c1cccc(NC(=O)C2CC2)c1,1,99,3,101,1.1,7
CC(=O)N(C)c1ccc(NC(=S)Nc2ccccc2)cc1,5,106,17,94,0.94,/
COc1ccc(NC(=O)c2ccc(C)o2)c([N+](=O)[O-])c1,-21,96,34,119,1,/
C/C(N)=C(/C#N)C(=O)COc1ncnc2ccccc12,-6,112,6,105,0.98,14
Cc1cc(C(=O)OCc2nc3ccccc3s2)c(C)o1,-36,97,38,132*,2,/
Cc1cc(C)nc(SCc2nc3ncccn3c2Br)n1,-4,103,1,103,1.1,9
O=c1c2ccccc2nc2ccc(NCc3cccs3)nn12,-28,94,122,123,3.4*,/
O=C(CSc1nnc2ccccn12)Nc1ccc2c(c1)OCO2,-18,98,-15,118,1.3,9
C=CS(=O)(=O)N(Cc1ccccc1Br)[C@H](CO)CC(C)C,/,/,/,/,/,6
CSc1ccc(-c2nnn(Cc3ccccn3)n2)cc1,-43,112,69,140*,2.9,7
O=C(Nc1ccccn1)c1onc2c1CCCC2,-3,42,150*,103,1.1,-21
N#C/C(=C/c1ccc(N2CCCCC2)o1)c1cccc(F)c1,-49,136*,-7,145*,1.9,/
Cc1ccc(NC(=O)c2cncc(Br)c2)cc1S(=O)(=O)N(C)C,-40,117,71,136*,1.9,-4
CC(=O)n1cc([C@H]2C=C(C(=O)N3CCOCC3)O[C@@H](OCCCCO)C2)c2ccccc21,/,/,/,/,/,-4
Cc1cc(/C=N/NC(N)=S)c(C)n1-c1cccc(Cl)c1,-1,97,-8,99,1.1,-7
N#Cc1c(SCc2nc3ccccc3[nH]2)nc2c(c1C(F)(F)F)CCC2,-18,174*,5,117,/,/
CCC(C)Sc1nnc(NS(=O)(=O)Cc2ccccc2)s1 (stereo not given),/,/,/,/,/,-24
Cc1csc2c(SCC(=O)NNC(=O)C(Cl)Cl)ncnc12,/,/,/,/,/,6
COC(=O)C(C)Sc1ncnc2c1nnn2-c1ccc(F)cc1 (stereo not given),-41,92,14,137*,1.5,/
O=C(NC1CCCCCCC1)c1cc(F)c(F)cc1Cl,-32,115,32,130*,1.6,2
Cc1cc(NC(=O)NC(=O)c2ccc(F)cc2F)n[nH]1,-53,73,89,149*,2.5,/
O=C1CSC(=Nc2ccc(Cl)cc2)N1Cc1cccnc1,/,/,/,/,/,16
SMILES,STAT1 inh,STAT3 act,APP 5'UTR act,STAT1 activator,NF-kB neuron act,Pf gametocyte
CCCSc1nc2c(cnn2-c2ccccc2)c(=O)n1N,/,/,/,/,/,4
CCCCN(C)Cc1c(O)ccc2c(=O)c(-c3ccccc3OC)coc12,/,/,/,/,/,4
COCC(C)NC(=O)c1cc(-c2cccc(OC)c2)on1 (stereo not given),-37,89,23,134*,1.5,/
c1ccc(Nc2nc(-c3ccncc3)cs2)cc1,-61,109,40,145*,2.1,/
COc1ccc(-n2nc(C(=O)O)cc2-c2ccccc2)cc1,/,/,/,/,/,8
O=C(Nc1ccc2c(c1)OCCO2)c1cnc2ccccn2c1=O,-63,75,41,154*,/,/
CN(C)/C=C1/C(=O)N(c2ccc([N+](=O)[O-])cc2)N=C1c1ccccc1,-49,110,42,144*,1.8,6
Cn1nnc2c(NCc3ccco3)nccc21,6,95,-1,95,1.3,5
CC(=O)/C(=N/Nc1ccc(C)cc1)Sc1nnc(CCc2ccccc2)n1-c1ccccc1,2,99,-1,100,4.4*,/
